# ChEMBL document CHEMBL1152662, “Synthesis and biological evaluation of novel 2-(substituted phenylaminocarbonylmethylthio)-6-(2,6-dichlorobenzyl)-pyrimidin-4(3H)-ones as potent HIV-1 NNRTIs” (Bioorg Med Chem, 2009)
# What was measured:
# [1] = Selectivity index, ratio of CC50 for mock-infected human MT4 cells to EC50 for HIV1 3B infected in human MT4 cells; format: toxicity, cell-based; settings: read-out: Ratio CC50/EC50
# Outline: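 Selectivity index calculated as CC50 over EC50, both from 5-day MTT viability readings in MT-4 cells, mock-infected or HIV-1 IIIB-infected, run in parallel triplicate wells.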
# [2] = system: Human immunodeficiency virus 1; assay: Antiviral activity against HIV1 3B infected in human MT4 cells assessed as inhibition of virus-induced cytopathic effect after 5 days by MTT assay; format: functional, organism-based; settings: Human immunodeficiency virus 1, 3B, MT4, 120 h
# Outline: (§1)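 Compounds added at start in triplicate wells (stocks at 10× final) as serial fivefold dilutions; MT-4 cells at 6 × 10⁵ cells/mL infected with HIV-1 IIIB or HIV-2 ROD. Viability read by MTT 5 days post-infection at 540 and 690 nm, median OD of three wells. EC50 is the concentration giving 50% protection against virus-induced cytotoxicity.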
# [3] = system: Human immunodeficiency virus 2; assay: Antiviral activity against HIV2 ROD infected in human MT4 cells assessed as inhibition of virus-induced cytopathic effect after 5 days by MTT assay; format: functional, organism-based; settings: Human immunodeficiency virus 2, ISOLATE ROD, MT4, 120 h; outline: as §1
# [4] = Cytotoxicity against mock-infected human MT4 cells after 5 days by MTT assay; format: cell-based
# Outline: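 Mock-infected MT-4 cells (6 × 10⁵ cells/mL) exposed in triplicate to serial fivefold dilutions, added at start from stocks at 10× final concentration. Viability measured by MTT after 5 days, absorbance at 540 and 690 nm, median OD of three wells. CC50 is the concentration lowering OD540 of mock-infected control by 50%.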
SMILES,selectivity ratio [1],EC50 [2] [µM],EC50 [3] [µM],CC50 at 120 h [4] [µM]
Cc1c(Cc2c(Cl)cccc2Cl)nc(SCC(=O)Nc2ccc(Cl)cc2)[nH]c1=O,> 836,0.32,> 267,> 267
COc1ccc(NC(=O)CSc2nc(Cc3c(Cl)cccc3Cl)c(C)c(=O)[nH]2)cc1,4,2.74,> 10.8,10.8
O=C(CSc1nc(Cc2c(Cl)cccc2Cl)cc(=O)[nH]1)Nc1ccc(Cl)c(Cl)c1,,≥ 84.6,> 19.6,19.6
Cc1c(Cc2c(Cl)cccc2Cl)nc(SCC(=O)Nc2ccc(F)c(F)c2)[nH]c1=O,> 387,0.69,> 266,> 266
O=C(CSc1nc(Cc2c(Cl)cccc2Cl)cc(=O)[nH]1)Nc1ccc([N+](=O)[O-])cc1,> 130,2.07,> 269,> 269
COc1ccc(NC(=O)CSc2nc(Cc3c(Cl)cccc3Cl)c(C)c(=O)[nH]2)cc1OC,> 175,1.45,> 253,> 253
O=C(CSc1nc(Cc2c(Cl)cccc2Cl)cc(=O)[nH]1)Nc1ccc(Br)cc1,31,0.74,> 22.8,22.8
COc1ccc(NC(=O)CSc2nc(Cc3c(Cl)cccc3Cl)cc(=O)[nH]2)cc1,28,0.92,> 25.2,25.5
Cc1c(Cc2c(Cl)cccc2Cl)nc(SCC(=O)Nc2ccc([N+](=O)[O-])cc2)[nH]c1=O,> 264,0.99,≥ 45.8,> 261
O=C(CSc1nc(Cc2c(Cl)cccc2Cl)cc(=O)[nH]1)Nc1ccc(F)c(F)c1,≥ 1,> 274,> 274,> 274
Cc1c(Cc2c(Cl)cccc2Cl)nc(SCC(=O)Nc2ccc(F)c(Cl)c2)[nH]c1=O,≥ 1,≥ 41.1,> 257,> 257
O=C(CSc1nc(Cc2c(Cl)cccc2Cl)cc(=O)[nH]1)Nc1ccc(F)c(Cl)c1,< 1,> 264,> 264,> 264
Cc1c(Cc2c(Cl)cccc2Cl)nc(SCC(=O)Nc2ccc(Br)cc2)[nH]c1=O,> 1330,0.18,> 244,> 244
COc1ccc(NC(=O)CSc2nc(Cc3c(Cl)cccc3Cl)cc(=O)[nH]2)cc1OC,28,4.48,> 166,166
Cc1c(Cc2c(Cl)cccc2Cl)nc(SCC(=O)Nc2ccc(Cl)c(Cl)c2)[nH]c1=O,≥ 88,≥ 2.82,> 248,> 248
Cc1ccc(NC(=O)CSc2nc(Cc3c(Cl)cccc3Cl)cc(=O)[nH]2)cc1,≥ 54,0.88,> 47.4,≥ 47.4
O=C(CSc1nc(Cc2c(Cl)cccc2Cl)cc(=O)[nH]1)Nc1ccc(Cl)cc1,23,0.95,> 24.8,24.8
